High-throughput results as filed in PubChem.
GSH fluor: compound fluorescence on glutathione beads, profiling panel, artefact control, biophysical, 488/530 nm, flow cytometry. 190,000 compounds, 0.25% hits. AID 1776, 2009. fluorescence (KMESF) at 10 µM. GSH beads flow cytometry, compound fluorescence 488/530 nm; hits give high values; in the data active = fluorescence above about 89;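 also: glutathione beads carrying GST-tagged Bcl family fusion proteins plus one bare bead set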
ABCG2 block: ABCG2 efflux pump inhibitors, primary screen, multiplex with ABCB1, IgMXP3 cells, flow cytometry. AID 1325, 2008. 190,000 compounds, 0.1% hits. inhibition, % at 6.6 µM. JC-1 efflux;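 active = inhibition above 80%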
Target sequence (Q9UNQ0 whole entry, looked up): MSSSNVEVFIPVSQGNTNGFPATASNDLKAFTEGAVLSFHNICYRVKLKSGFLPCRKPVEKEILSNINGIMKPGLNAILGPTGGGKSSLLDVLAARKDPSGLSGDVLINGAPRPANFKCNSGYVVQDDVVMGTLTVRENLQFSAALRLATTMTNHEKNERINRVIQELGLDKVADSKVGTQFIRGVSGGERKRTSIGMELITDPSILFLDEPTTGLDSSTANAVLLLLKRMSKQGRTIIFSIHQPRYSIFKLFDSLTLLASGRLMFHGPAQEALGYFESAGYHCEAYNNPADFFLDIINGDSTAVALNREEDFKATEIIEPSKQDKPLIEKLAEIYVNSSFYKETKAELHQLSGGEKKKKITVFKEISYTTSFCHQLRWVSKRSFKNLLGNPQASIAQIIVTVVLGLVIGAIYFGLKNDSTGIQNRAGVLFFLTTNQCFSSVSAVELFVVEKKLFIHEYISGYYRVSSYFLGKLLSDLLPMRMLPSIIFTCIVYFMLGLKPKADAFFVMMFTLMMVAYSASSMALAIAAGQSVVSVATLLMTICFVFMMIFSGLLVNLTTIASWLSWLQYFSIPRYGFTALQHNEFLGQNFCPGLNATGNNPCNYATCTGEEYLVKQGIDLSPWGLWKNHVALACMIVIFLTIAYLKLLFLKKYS
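Incubation: cells with compound and JC-1, 10 min at 25 °C, rotating, no wash / Test system: IgMXP3 (ABCG2) plus far-red-tagged CCRF-Adr (ABCB1) cells / Compound dosing: one concentration, 6.6 µM final / Also added: JC-1 fluorescent substrate / Evaluation: efflux inhibition in percent versus controls / Detection: flow cytometry, 530 nm JC-1 signal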
PKD1 kinase inh: inhibitors of human PKD1 kinase, biochemical, fluorescence polarization | PKD1 kinase fluorescence polarization assay | 200,000 compounds, 0.056% hits | inhibition, % (test concentration not listed)
Lmaj promast: Leishmania major promastigote growth inhibition, primary screen; Leishmania major promastigotes, resazurin fluorescence viability; inhibition, % at 10 µM; 200,000 compounds, 9% hits; AID 1063, 2008;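 also: promastigotes grown with compound for 44 hours at 28 °C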
Avidin bead fluor: green autofluorescence of compounds with avidin beads – biophysical, 488/530 nm, flow cytometry, artefact control, profiling panel | compound fluorescence 488/530 nm; hits give high values | fluorescence (KMESF) at 10 µM | 220,000 compounds, 0.38% hits; in the data active = fluorescence above about 47
ABCB1 inh: ABCB1 efflux pump inhibitors, primary screen, cell-based, multiplex, flow cytometry, ABCG2 counter-screen | ATP-dependent translocase ABCB1 (Homo sapiens), P08183 | CCRF-Adr cells, JC-1 efflux | inhibition, % at 6.6 µM | 190,000 compounds, 0.067% hits | AID 1326, 2008; in the data active = inhibition above about 40%;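 also: higher value means more JC-1 retained so stronger ABCB1 efflux block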
Numbers stand for hits; i = inactive; nt = not tested or not shown. This excerpt belongs to a sample that is enriched for hits. Rule as the data show it, unless noted: active = inhibition above about 50%; inactive = the rest.

SMILES	GSH fluor	ABCG2 block	PKD1 kinase inh	Lmaj promast	Avidin bead fluor	ABCB1 inh
O=C(N/N=C/c1ccccn1)c1ccc(N/N=C/c2ccccn2)cc1	i	i	i	i	i	i
O=C(N/N=C1\CCCc2ccccc21)c1cccc(Br)c1	i	i	i	i	i	i
COc1ccc2[nH]c(=O)c(CN(C(=O)c3cccnc3)c3ccccc3C)cc2c1	nt	nt	nt	nt	118	nt
COc1ccccc1CNCC(O)(c1ccc(Cl)cc1)c1ccc(Cl)cc1	i	i	i	100.5	i	i
Cc1cc(C)nc(SCc2nnc(SCC(N)=O)o2)n1	i	i	i	i	i	i
CCCC(=O)Nc1ccc(-c2nc3cc(C)ccc3o2)cc1	i	i	i	i	i	i
O=c1[nH]c(N/N=C\c2ccc(F)cc2)nc2ccccc12	i	i	i	65	i	i
CCOC(=O)c1oc2ccc(S(=O)(=O)n3nc(-c4ccc(Cl)cc4)cc3N)cc2c1C	i	i	i	98	i	i
CCSc1nc2c(cnn2-c2ccccc2)c(=O)n1N	nt	nt	nt	nt	i	nt
COc1ccc(C(=O)Nc2ccc(Cl)c(S(=O)(=O)Nc3ccccc3OC)c2)cc1	i	i	i	i	i	i
CCOCCCn1c(SCC(=O)Nc2ccc(C(N)=O)cc2)nc2ccccc2c1=O	i	i	i	i	i	i
O=C(N/N=C/c1cc([N+](=O)[O-])ccc1O)c1cc(-c2ccccc2)nc2ccccc12	i	i	i	98.4	i	i
O=C(Nc1cccnc1)c1ccc(Oc2ccccc2)cc1	i	i	i	89.7	i	i
CC1(C)Cc2c(C#N)c(SCC(=O)c3ccccc3)nc(N3CCOCC3)c2CS1	i	i	i	i	49	i
CSc1ccc(/C=C/C(=O)c2ccc(NC(=O)Cc3ccccc3)cc2)cc1	i	i	i	91	i	i
CN(C)CCCN(C(=O)c1ccc(Br)s1)c1nc2cc3c(cc2s1)OCO3	i	i	i	75	i	i
Cc1noc(C)c1COc1cccc(C(=O)Nc2ccc3c(c2)OCO3)c1	i	i	i	i	i	i
O=C(COC(=O)C1CC(O)CN1S(=O)(=O)c1ccc(Cl)cc1)c1cccc(Cl)c1 (centres undefined)	i	i	i	i	i	i
O=c1[nH]c(N/N=C/c2ccc(O)cc2)nc2ccccc12	i	i	i	i	i	i
Cc1ccc(S(=O)(=O)N2CCN(S(=O)(=O)N(C)C)CC2)c(C)c1	i	i	i	i	i	i
Cc1ccc(C)c(NC(=O)Cn2nc([N+](=O)[O-])c(Br)c2C)c1	i	i	i	73.3	i	i
Cc1ccc(C(=O)N2CCN(c3ncccn3)CC2)o1	i	i	i	i	i	i
CCCN1CCC(=O)N([C@H](CSc2ccc(OC)cc2)CC(C)C)CC1	nt	nt	nt	nt	i	nt
O=C(NC1CCCC1)C(c1ccc(F)cc1)N(Cc1ccc(F)cc1)C(=O)CCl (centres undefined)	i	i	i	100	i	nt
COc1ccccc1NC(=O)NC(N)=O	i	i	i	i	i	i
SMILES	GSH fluor	ABCG2 block	PKD1 kinase inh	Lmaj promast	Avidin bead fluor	ABCB1 inh
CC(C)C(OC(=O)c1cccc(S(=O)(=O)NCC(F)(F)F)c1)C(=O)NC(N)=O (centres undefined)	i	i	i	i	i	i
OCCNCCOc1ccccc1-c1ccccc1	i	i	i	i	i	i
CCN(CC)S(=O)(=O)c1cc(NS(=O)(=O)c2cccc(Cl)c2)ccc1C	i	i	i	65.0	i	i
Cc1nn(-c2cc(N3CCNCC3)ccc2[N+](=O)[O-])c(=O)c2ccccc12	i	i	i	67.3	i	i
CC1CCCCC1NC(=O)COC(=O)COc1ccccc1Cl (centres undefined)	i	i	i	i	i	i
COc1ccccc1N1CCN(C(=O)CSc2nc(C)c(Cc3ccccc3)c(=O)[nH]2)CC1	i	i	i	i	78	i
COc1ccccc1NC(=O)COc1ccc(CO)cc1Cl	i	i	i	i	i	i
COc1ccccc1NC(=O)Nn1cnnc1	242	i	i	i	i	i
O=C(CSc1nc(N2CCCCC2)nc(N2CCCCC2)n1)NC1CCCCC1	nt	nt	i	i	nt	nt
CCn1nc(C)c(NC(=O)c2cnn3c(C(F)F)cc(-c4ccccc4)nc23)c1C	i	i	i	i	i	i
O=C(O)C(Cc1cc2ccccc2[nH]1)N1C(=O)C2CC=C(Cl)CC2C1=O (centres undefined)	117	i	i	i	i	i
O=C(Nc1cccc(Cl)c1)N1CCN2C(=O)c3ccccc3C12c1ccccc1 (centres undefined)	i	i	i	97.9	i	i
CC(=O)Nc1ccc(C(=O)N(C)C(C(=O)Nc2ccc(C)cc2)c2ccccn2)cc1 (centres undefined)	i	i	i	i	i	i
Cc1ccc(-c2cc3c(n2-c2ccc(C(=O)O)cc2)CCCC3=O)cc1	i	i	i	i	i	i
COc1ccc(C2CC(c3cccs3)=NN2C(=O)CSc2nc3c(cnn3-c3ccccc3)c(=O)[nH]2)cc1 (centres undefined)	i	i	i	85	i	i
COc1c(-c2ccc(O)c(O)c2)oc2cc(O)cc(O)c2c1=O	nt	nt	nt	nt	i	nt
CCNC(=S)Nc1ccc(Cl)c(C(F)(F)F)c1	i	i	i	76	i	i
CCCCCCCCOC(=O)/C=C/c1c(C)[nH]c(=O)[nH]c1=O	i	i	i	93	i	i
Cc1ccc(CSc2nc3ccccc3c(=O)n2Cc2ccco2)cc1	i	i	i	62	i	i
O=C(CCc1ccccc1)Nc1ccccc1	i	i	i	i	i	i
Cc1cc(=O)c2cc3nc(-c4cccnc4)oc3c(Br)c2o1	nt	nt	nt	nt	i	nt
O=C(Nc1cccnc1)c1ccc(Cl)c(S(=O)(=O)N2CCc3ccccc32)c1	i	i	i	59.1	62	i
O=C(c1cc(-c2ccccc2)n[nH]1)N1CCc2c([nH]c3ccccc23)C1c1ccccn1 (centres undefined)	i	i	i	86	i	i
CCO/N=C(\C)c1c(O)c2ccccc2n(C)c1=O	i	i	i	i	i	i
NC(=S)n1[nH]c(-c2ccc([N+](=O)[O-])cc2)c(N=Nc2ccc(Cl)cc2)c1=O	i	i	i	97	i	i
Cc1noc(C)c1COc1cccc(C(=O)OC(C)C(=O)Nc2ccc3c(c2)OCO3)c1 (centres undefined)	i	i	i	59	i	i
